In paper PMC4894846 (Nature cell biology, 2014):
“And” between values parts separate entries of the source, which are not always exact repeats. Equal entries are not always repeated.

Legend:
Pfa1 cells [1] = assay: Cell death elicited by ferroptosis-inducing agents; format: cell-based, mouse; conditions: for Induction of cell death through GSH depletion: Pfa1 cells; for Prevention of cell death elicited by FINs: erastin 2.5 μM, BSO 20 μM, RSL3 20 nM, DFO 10 μM, Fer1 0.1 μM, αToc 1 μM, Nec1 20 μM, Z-VAD-FMK 50 μM
[2] = system: TAM-inducible Gpx4−/− cells (Pfa1); assay: Rescue of cell death induced by TAM-inducible Gpx4 deletion in Pfa1 cells; format: cell-based, mouse; conditions: 1 μM TAM, viability 72 h after knockout induction
Gpx4−/− cells = assay: Lipid peroxidation in Gpx4−/− cells; format: cell-based, mouse; conditions: 48 h after knockout induction; Liproxstatin-1 50 nM
Summary of the method: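 Gpx4 loss is induced in TAM-inducible Pfa1 cells grown in dishes in DMEM with 10% FBS. Test compound is present during induction. At 48 h after knockout induction, cells are washed, stained with BODIPY 581/591 C11 for 1 h, and probe oxidation is measured by flow cytometry.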

CYP450 2D6 = CYP450 2D6 (Homo sapiens, UniProt P10635); assay: CYP450 inhibition 2D6; format: in vitro ADME; conditions: read-out: CYP450 inhibition 2D6 IC50
C57BL/6J mice = assay: Hepatic ischaemia/reperfusion injury model; format: in vivo, mouse; conditions: 90 min ischaemia, 24 h reperfusion
Summary of the method: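 Male C57BL/6J mice, 8–10 weeks old, 22–24 g, randomised; operators blinded. Under xylazine/ketamine, an atraumatic clip is placed across the portal vein, hepatic artery and bile duct above the right lateral lobe branch. Reperfusion follows 90 min of ischaemia. At 24 h, serum ALT/AST is measured and necrotic area is scored (n = 17 and n = 5). Mean ± s.e.m.; one-way ANOVA with Dunnett's post-test.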

L929 cells = assay: TNFα/Z-VAD-FMK-induced necroptosis in L929 cells; format: cell-based; conditions: Liproxstatin-1 1 μM; TNFα 5 ng ml^−1 + Z-VAD-FMK 50 μM; 8 h
HepG2 cells = assay: Cytotoxicity in HepG2 cells; format: cell-based; conditions: 72 h incubation
Summary of the method: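 Cells are incubated with increasing concentrations of the test compound for 72 h. Viability is then read with the AquaBluer live-cell indicator. TC50 is derived by curve fitting.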

CYP450 1A = assay: CYP450 inhibition 1A; format: in vitro ADME; conditions: read-out: CYP450 inhibition 1A IC50
CYP450 2C9 = CYP450 2C9 (Homo sapiens, UniProt P11712); assay: CYP450 inhibition 2C9; format: in vitro ADME; conditions: read-out: CYP450 inhibition 2C9 IC50
CYP450 3A4 = CYP450 3A4 (Homo sapiens, UniProt P08684); assay: CYP450 inhibition 3A4; format: in vitro ADME; conditions: read-out: CYP450 inhibition 3A4 IC50
Pfa1 cells [3] = assay: Cell death induced by staurosporine and H2O2; format: cell-based, mouse; conditions: Liproxstatin-1 200 nM; staurosporine 0.2 μM, H2O2 200 μM; 24 h
Summary of the method: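 Gpx4-proficient (non-induced) Pfa1 mouse cells, kept in DMEM with 10% FBS. The test compound is given together with the death trigger: BSO 10 μM, erastin 1 μM or RSL3 0.5 μM, or staurosporine 0.2 μM or H2O2 200 μM. Viability is read 24 h after treatment. Mean ± s.d. of n = 3 wells; representative of at least four independent experiments.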

hERG channel = hERG channel (Homo sapiens, UniProt Q12809); assay: hERG patch clamp assay; format: cell-based; conditions: read-out: hERG patch clamp assay IC50
CreERT2;Gpx4fl/fl mice = assay: In vivo rescue of TAM-induced CreERT2; set-up: species or system mouse; conditions: 10 mg kg^−1 i.p. daily
Summary of the method: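 CreERT2;Gpx4fl/fl mice receive 0.5 mg TAM in Miglyol on days 1 and 3. From day 4, the test compound (10 mg kg−1) or vehicle (1% DMSO in PBS) is given i.p. once daily, with injections and scoring blinded. Survival is compared by log-rank/Gehan–Breslow–Wilcoxon tests (n = 12 vehicle, n = 13 treated; run twice). Kidney TUNEL+ cells are counted 9 days after TAM.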

Mouse pharmacokinetics = format: in vivo
[4] = system: primary human renal proximal tubule epithelial cells (HRPTEpiCs); assay: Viability of HRPTEpiCs treated with RSL3; format: cell-based; conditions: 24 h
Summary of the method: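 Primary human renal proximal tubule epithelial cells, cultured per supplier recommendations. Cells are exposed to RSL3 with or without test compound, and viability is read by AquaBluer 24 h after treatment. Mean ± s.d. of n = 3 wells; representative of three independent experiments.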

CYP450 2C19 = CYP450 2C19 (Homo sapiens, UniProt P33261); assay: CYP450 inhibition 2C19; format: in vitro ADME; conditions: read-out: CYP450 inhibition 2C19 IC50
HRPTEpiCs = assay: RSL3-induced lipid oxidation in HRPTEpiCs; format: cell-based, human; conditions: RSL3 0.2 μM; 24 h
Summary of the method: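 Primary human renal proximal tubule epithelial cells, cultured per supplier recommendations. Cells are treated with RSL3 (0.2 μM) with or without test compound. After 24 h, cells are stained with BODIPY 581/591 C11 for 1 h and lipid oxidation is measured by flow cytometry. Representative of four independent experiments.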

[5] = system: PZL cells (CreERT2;Gpx4fl/fl/Alox15−/−); assay: Cell death on TAM-induced Gpx4 deficiency in PZL cells; format: cell-based, mouse
Rip1−/− cells = assay: FIN/RSL3-induced ferroptosis in Rip1−/− cells; format: cell-based; conditions: RSL3 1 μM; 6 h pre-treatment; viability at 24 h

Chain of CYP450 2D6 (P10635 whole entry, the tested form may be a part): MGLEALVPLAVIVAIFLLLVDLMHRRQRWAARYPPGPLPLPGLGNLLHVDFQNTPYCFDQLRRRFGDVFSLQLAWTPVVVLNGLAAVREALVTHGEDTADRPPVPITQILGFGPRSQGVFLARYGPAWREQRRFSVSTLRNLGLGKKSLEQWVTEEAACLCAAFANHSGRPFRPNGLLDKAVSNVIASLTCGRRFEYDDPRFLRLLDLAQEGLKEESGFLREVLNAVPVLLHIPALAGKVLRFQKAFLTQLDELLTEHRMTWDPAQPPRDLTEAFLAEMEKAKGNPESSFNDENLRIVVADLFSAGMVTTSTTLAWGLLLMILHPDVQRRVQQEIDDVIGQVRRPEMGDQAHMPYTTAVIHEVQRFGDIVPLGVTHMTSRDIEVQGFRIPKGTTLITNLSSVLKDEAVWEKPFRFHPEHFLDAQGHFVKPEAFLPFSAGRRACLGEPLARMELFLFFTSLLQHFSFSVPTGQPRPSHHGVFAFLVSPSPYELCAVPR
Chain of CYP450 3A4 (P08684 whole entry): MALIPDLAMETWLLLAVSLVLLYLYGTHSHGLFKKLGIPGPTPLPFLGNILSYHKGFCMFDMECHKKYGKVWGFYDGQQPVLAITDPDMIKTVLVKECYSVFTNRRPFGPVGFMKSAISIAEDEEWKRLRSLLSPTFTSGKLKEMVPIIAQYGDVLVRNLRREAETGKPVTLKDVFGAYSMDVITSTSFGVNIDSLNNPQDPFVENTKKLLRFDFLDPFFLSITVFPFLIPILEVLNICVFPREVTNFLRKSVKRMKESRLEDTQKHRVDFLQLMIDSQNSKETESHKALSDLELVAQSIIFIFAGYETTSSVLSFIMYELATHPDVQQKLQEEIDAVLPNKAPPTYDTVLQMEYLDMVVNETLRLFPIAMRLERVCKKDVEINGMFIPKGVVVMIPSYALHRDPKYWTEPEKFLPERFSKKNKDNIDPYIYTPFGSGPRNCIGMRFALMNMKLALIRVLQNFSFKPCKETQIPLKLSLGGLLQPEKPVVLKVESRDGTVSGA
Chain of CYP450 2C9 (P11712 whole entry): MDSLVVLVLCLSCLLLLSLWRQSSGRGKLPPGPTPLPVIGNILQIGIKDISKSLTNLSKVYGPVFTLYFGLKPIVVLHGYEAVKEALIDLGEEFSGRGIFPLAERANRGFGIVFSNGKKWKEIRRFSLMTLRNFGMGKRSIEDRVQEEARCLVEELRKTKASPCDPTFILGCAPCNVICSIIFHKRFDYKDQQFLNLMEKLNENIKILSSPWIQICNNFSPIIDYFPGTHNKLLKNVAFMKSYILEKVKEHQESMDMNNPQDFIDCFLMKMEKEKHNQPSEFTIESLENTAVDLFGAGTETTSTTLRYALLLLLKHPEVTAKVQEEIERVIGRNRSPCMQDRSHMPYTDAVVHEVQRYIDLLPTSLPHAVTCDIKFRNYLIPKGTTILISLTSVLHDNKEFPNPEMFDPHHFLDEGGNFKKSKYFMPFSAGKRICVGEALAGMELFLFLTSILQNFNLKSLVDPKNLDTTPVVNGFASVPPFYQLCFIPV
Chain of CYP450 2C19 (P33261 whole entry): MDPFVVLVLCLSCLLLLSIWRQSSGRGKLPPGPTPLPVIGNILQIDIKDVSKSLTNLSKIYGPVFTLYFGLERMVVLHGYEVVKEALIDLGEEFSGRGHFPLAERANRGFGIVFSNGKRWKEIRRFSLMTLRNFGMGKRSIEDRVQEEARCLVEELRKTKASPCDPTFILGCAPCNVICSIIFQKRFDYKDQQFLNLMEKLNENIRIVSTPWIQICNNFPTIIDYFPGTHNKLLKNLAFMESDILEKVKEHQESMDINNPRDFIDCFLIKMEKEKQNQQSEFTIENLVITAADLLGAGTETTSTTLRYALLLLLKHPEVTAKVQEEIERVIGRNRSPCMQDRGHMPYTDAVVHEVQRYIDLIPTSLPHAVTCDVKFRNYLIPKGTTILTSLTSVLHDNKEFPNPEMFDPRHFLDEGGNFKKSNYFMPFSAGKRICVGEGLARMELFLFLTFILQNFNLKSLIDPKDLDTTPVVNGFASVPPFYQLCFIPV
Chain of hERG channel (Q12809 whole entry): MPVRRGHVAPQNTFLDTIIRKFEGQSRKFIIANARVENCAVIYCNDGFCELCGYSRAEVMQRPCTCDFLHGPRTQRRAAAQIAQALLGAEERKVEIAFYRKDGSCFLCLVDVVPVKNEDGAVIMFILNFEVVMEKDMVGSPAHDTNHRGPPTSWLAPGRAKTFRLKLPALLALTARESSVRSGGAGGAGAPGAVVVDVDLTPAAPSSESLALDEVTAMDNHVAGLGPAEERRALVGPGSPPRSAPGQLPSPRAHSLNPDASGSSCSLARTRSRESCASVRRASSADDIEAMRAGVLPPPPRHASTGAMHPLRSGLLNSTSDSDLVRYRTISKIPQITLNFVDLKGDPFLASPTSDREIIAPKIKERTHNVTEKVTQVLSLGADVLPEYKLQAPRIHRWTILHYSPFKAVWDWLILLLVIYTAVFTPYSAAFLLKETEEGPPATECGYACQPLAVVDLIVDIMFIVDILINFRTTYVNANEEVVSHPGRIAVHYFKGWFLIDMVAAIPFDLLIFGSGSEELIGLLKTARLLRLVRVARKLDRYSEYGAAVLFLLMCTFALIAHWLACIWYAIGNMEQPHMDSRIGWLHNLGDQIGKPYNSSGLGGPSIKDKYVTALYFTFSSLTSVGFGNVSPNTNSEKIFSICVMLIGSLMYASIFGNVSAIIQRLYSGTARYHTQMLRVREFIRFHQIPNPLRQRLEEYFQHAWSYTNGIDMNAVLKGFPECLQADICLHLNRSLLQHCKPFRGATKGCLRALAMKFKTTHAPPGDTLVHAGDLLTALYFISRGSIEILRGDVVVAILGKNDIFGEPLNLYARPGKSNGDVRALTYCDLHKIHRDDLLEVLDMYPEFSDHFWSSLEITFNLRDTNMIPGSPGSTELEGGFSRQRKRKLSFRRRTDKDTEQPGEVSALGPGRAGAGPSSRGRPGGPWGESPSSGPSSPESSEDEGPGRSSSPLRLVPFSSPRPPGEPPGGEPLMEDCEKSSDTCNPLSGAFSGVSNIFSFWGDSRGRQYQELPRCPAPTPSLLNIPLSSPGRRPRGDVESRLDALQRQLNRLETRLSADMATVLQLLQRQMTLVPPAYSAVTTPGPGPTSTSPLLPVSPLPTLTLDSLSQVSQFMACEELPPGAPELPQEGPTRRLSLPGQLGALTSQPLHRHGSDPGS

## CCCCS(=N)(=O)CCC(N)C(=O)O [BSO, L-buthionine sulphoximine]
Pfa1 cells [1]
  Induction of cell death through GSH depletion: efficiently triggered rapid cell death

## CC(=O)N(O)C/C=C/c1cccc(Oc2ccccc2)c1 [BWA4C]
[2]
  Rescue of cell death in response to Gpx4 deletion: prevented cell death

## CC(=O)N(O)CCCCCNC(=O)CCC(=O)N(O)CCCCCNC(=O)CCC(=O)N(O)CCCCCN [DFO, deferoxamine]
[2]
  Rescue of cell death in response to Gpx4 deletion: cell death could also be inhibited
Pfa1 cells [1]; 24 h
  Prevention of cell death elicited by FINs: can be prevented
Gpx4−/− cells
  Effect on lipid peroxidation (BODIPY 581/591 C11 oxidation): could be ameliorated

## CCOC(=O)c1ccc(NC2CCCCC2)c(N)c1 [Fer1, ferrostatin-1]
[2]
  Rescue of cell death in response to Gpx4 deletion: rescued Gpx4^−/− cells from cell death
Pfa1 cells [1]; 24 h
  Prevention of cell death elicited by FINs: can be prevented
Gpx4−/− cells
  Effect on lipid peroxidation (BODIPY 581/591 C11 oxidation): could be ameliorated

## Clc1cccc(CN=C2Nc3ccccc3NC23CCNCC3)c1 [Liproxstatin-1]
CYP450 2D6
  IC50: 4.1 µM
[2]
  Rescue of cell death in response to Gpx4 deletion: inhibit ferroptosis in the low nanomolar range
C57BL/6J mice
  Tissue injury (AST/ALT, necrotic area): mitigated tissue injury
Pfa1 cells [1]; Liproxstatin-1 200 nM, BSO 10 μM, erastin 1 μM, RSL3 0.5 μM, 24 h
  Protection against FINs: protects against FINs
L929 cells
  Effect on necroptosis: does not prevent necroptosis
HepG2 cells
  Cytotoxicity in HepG2 cells TC50: 6 µM
Gpx4−/− cells
  Effect on lipid peroxidation (BODIPY 581/591 C11 oxidation): completely prevents lipid peroxidation
CYP450 1A
  IC50: > 25 µM
CYP450 2C9
  IC50: > 25 µM
CYP450 3A4
  IC50: > 25 µM
Pfa1 cells [3]
  Rescue of cell death induced by staurosporine and H2O2: fails to rescue cell death
hERG channel
  IC50: > 25 µM
CreERT2;Gpx4fl/fl mice; vehicle-treated 11 days, P <0.0001
  Median survival: 14 days
CreERT2;Gpx4fl/fl mice; day 9 after TAM treatment
  TUNEL+ cells in kidney compared with vehicle: strongly reduced number of TUNEL+ cells
Mouse pharmacokinetics
  Bioavailability: 52%
Mouse pharmacokinetics; i.v. 1 mg kg^−1
  C: 0.4 µg/mL
  MRTINF (mean residence time extrapolated to infinity): 4.9 h
  Total Cl: 128 ml h^−1 and 66 ml min^−1 kg^−1
  V: 849 mL
  Vss: 629 mL
  t1/2: 4.6 h
Mouse pharmacokinetics; p.o. 5 mg kg^−1
  Cmax: 80 ng/mL
  Tmax: 2 h
[4]; Liproxstatin-1 100 nM
  Protection from RSL3-induced cell death: able to protect
CYP450 2C19
  IC50: > 25 µM
HRPTEpiCs
  Effect on RSL3-induced BODIPY 581/591 C11 oxidation: could be blocked

## CCCCCCCCCCCCCCCCOCC(COCC(F)(F)F)OP(=O)(O)OC (stereo not drawn) [MJ33]
[2]
  Rescue of cell death in response to Gpx4 deletion: prevented cell death

## CC(C)c1ccc2c(c1)c(SC(C)(C)C)c(CC(C)(C)C(=O)O)n2Cc1ccc(Cl)cc1 [MK886]
[2]
  Rescue of cell death in response to Gpx4 deletion: prevented cell death

## CC(=O)N[C@@H](CS)C(=O)O [NAC, N-acetylcysteine]
[5]
  Rescue of cell death of PZL cells on Gpx4 deficiency: could not be rescued

## CN1C(=O)C(Cc2c[nH]c3ccccc23)NC1=S (stereo not drawn) [Nec1, necrostatin-1]
[2]
  Rescue of cell death in response to Gpx4 deletion: rescued Gpx4^−/− cells from cell death
Pfa1 cells [1]; 24 h
  Prevention of cell death elicited by FINs: can be prevented
Rip1−/− cells
  Prevention of ferroptosis in Rip1−/− cells: ferroptosis could be prevented

## CN1C(=O)NC(Cc2c[nH]c3c(Cl)cccc23)C1=O (stereo not drawn) [Nec1s]
[2]
  Rescue of cell death in response to Gpx4 deletion: did not protect

## c1ccc2c(c1)SCc1c-2[nH]c2ccccc12 [PD146176]
[2]
  Rescue of cell death in response to Gpx4 deletion: prevented cell death

## COC(=O)c1ccc([C@@H]2c3[nH]c4ccccc4c3C[C@@H](C(=O)OC)N2C(=O)CCl)cc1 [RSL3, (1S, 3R)-RSL3, reference compound]
[4]
  Induction of cell death in HRPTEpiCs: efficiently triggered cell death

## CCOc1ccccc1-n1c(C(C)N2CCN(C(=O)COc3ccc(Cl)cc3)CC2)nc2ccccc2c1=O (stereo not drawn) [erastin]
Pfa1 cells [1]
  Induction of cell death through GSH depletion: efficiently triggered rapid cell death

## CC(c1cc2ccccc2s1)N(O)C(N)=O (stereo not drawn) [zileuton]
[2]
  Rescue of cell death in response to Gpx4 deletion: prevented cell death

## Cc1c(C)c2c(c(C)c1O)CC[C@@](C)(CCC[C@H](C)CCC[C@H](C)CCCC(C)C)O2 [αToc, α-tocopherol]
[2]
  Rescue of cell death in response to Gpx4 deletion: cell death could also be inhibited
Pfa1 cells [1]; 24 h
  Prevention of cell death elicited by FINs: can be prevented
[5]
  Rescue of cell death of PZL cells on Gpx4 deficiency: rescued
